Assay results of several laboratories.
Protocols differ between the studies behind these lines.
Target: Mitogen-activated protein kinase kinase kinase 20 (MAP3K20, Homo sapiens, UniProt Q9NYL2)

Compound | observed | action | method | concentration | measurement | result
Cc1ccc(C(=O)Nc2ccc(CN3CCN(C)CC3)c(C(F)(F)F)c2)cc1C#Cc1cnc2cccnn12 | thermal stability |  | DSF | 10 µM | ΔTm | 15 °C
Nc1ncc(-c2nc(N3CCOCC3)nc(N3CCOCC3)n2)c(C(F)F)n1 | binding |  | competition with immobilised ligand | 10 µM | remaining binding | 80%
Cc1nn(C)cc1-c1nc2c(N3CCN(Cc4ccc(Cl)cc4)CC3)c(Cl)cnc2[nH]1 | binding |  | competition with immobilised ligand | 1 µM | remaining binding | 71%
O=c1[nH]c2ccccc2n1C1CCN(Cc2ccc(-c3[nH]c4cc5ncnc5cc4nc3-c3ccccc3)cc2)CC1 | cell-free assay |  |  | 0.5 µM | remaining signal | 106%
Cn1cncc1[C@](O)(COc1ccc(C#N)cc1-c1ccc(OC(F)(F)F)cc1)c1ccc(C#N)cc1 | cell-free assay |  | competition with immobilised ligand | 1 µM | remaining binding | 100%
Cn1cc(-c2cccc(N3CCc4c(sc5c4CC(C)(C)C5)C3=O)c2CO)cc(Nc2ccncn2)c1=O | enzyme activity | inhibitor |  | 1 µM | inhibition | -1%
COc1cc(Nc2ncc(F)c(Nc3ccc4c(n3)NC(=O)C(C)(C)O4)n2)cc(OC)c1OC | binding |  |  | 10 µM | inhibition | 44%
CC(C)(C)c1cc(C=C(C#N)C#N)cc(Br)c1O | enzyme activity | inhibitor |  | 0.5 µM | remaining activity | 91.2%
Cn1cc(-c2cc(F)cc(N3CCn4c(cc5c4CCCC5)C3=O)c2CO)cc(Nc2ccc(N3CCN(C4COC4)CC3)cn2)c1=O | enzyme activity | inhibitor |  | 0.1 µM | inhibition | -3%
COc1ncccc1-c1cnn2ccc(N3CCN(C(=O)OC(C)C)CC3)nc12 | binding |  | competition with immobilised ligand | 1 µM | remaining binding | 78%
